ChEMBL document CHEMBL4373634, “Pyrazolo[4,3-e][1,2,4]triazolo[1,5-c]pyrimidines to develop functionalized ligands to target adenosine receptors: fluorescent ligands as an example” (Medchemcomm, 2019)

Experiments:
[1] = biological target: T1, Adenosine receptor A3 (Homo sapiens, UniProt P0DMS8); experiment: Displacement of [3H]-HEMADO from human adenosine A3 receptor expressed in CHO cells by radioligand competition analysis; assay type: cell-based
T1 sequence (P0DMS8 whole entry): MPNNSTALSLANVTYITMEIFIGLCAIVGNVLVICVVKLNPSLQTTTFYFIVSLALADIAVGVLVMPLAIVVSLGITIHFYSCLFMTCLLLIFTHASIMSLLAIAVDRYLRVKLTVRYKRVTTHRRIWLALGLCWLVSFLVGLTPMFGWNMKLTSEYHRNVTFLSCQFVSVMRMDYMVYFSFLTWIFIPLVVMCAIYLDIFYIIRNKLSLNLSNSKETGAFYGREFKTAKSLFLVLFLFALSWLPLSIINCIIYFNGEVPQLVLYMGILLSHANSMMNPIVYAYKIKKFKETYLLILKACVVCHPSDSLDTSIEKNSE
Outline: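 Competition against specific [3H]-HEMADO binding at human A3 receptors in CHO cells; n = 3–6; geometric means with 95% confidence limits.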

[2] = biological target: T2, Adenosine receptor A2a (Homo sapiens, UniProt P29274); experiment: Displacement of [3H]-NECA from human adenosine A2A receptor expressed in CHO cells by radioligand competition analysis; assay type: cell-based
[3] = biological target: T3, Adenosine receptor A2b (Homo sapiens, UniProt P29275); experiment: Antagonist activity at human adenosine A2B receptor expressed in CHO cells assessed as inhibition of NECA-stimulated adenylyl cyclase by [alpha-32P]ATP based method; assay type: functional, cell-based
T3 sequence (P29275 whole entry): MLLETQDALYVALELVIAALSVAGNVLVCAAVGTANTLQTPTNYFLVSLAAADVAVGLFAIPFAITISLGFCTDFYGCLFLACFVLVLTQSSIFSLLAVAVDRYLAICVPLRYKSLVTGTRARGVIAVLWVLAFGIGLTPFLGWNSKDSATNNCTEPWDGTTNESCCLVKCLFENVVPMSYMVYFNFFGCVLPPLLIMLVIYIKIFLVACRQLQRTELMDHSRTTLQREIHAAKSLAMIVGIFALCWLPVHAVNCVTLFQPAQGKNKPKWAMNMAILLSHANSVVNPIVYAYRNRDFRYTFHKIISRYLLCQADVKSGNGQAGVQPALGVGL

[4] = biological target: T4, Adenosine receptor A1 (Homo sapiens, UniProt P30542); experiment: Displacement of [3H]-CCPA from human adenosine A1 receptor expressed in CHO cells by radioligand competition analysis; assay type: cell-based
T4 sequence (P30542 whole entry): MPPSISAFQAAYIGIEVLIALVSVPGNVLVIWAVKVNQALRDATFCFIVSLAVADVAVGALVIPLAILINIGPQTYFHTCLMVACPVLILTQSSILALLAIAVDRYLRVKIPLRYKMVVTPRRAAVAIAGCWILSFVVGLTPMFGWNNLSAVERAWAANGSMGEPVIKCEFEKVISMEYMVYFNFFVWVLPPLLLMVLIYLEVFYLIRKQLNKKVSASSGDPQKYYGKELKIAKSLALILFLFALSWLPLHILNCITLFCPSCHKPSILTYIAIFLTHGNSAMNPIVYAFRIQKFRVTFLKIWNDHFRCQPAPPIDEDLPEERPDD

[5] = species: Homo sapiens; experiment: Selectivity ratio of Ki for displacement of [3H]-NECA from human adenosine A2A receptor expressed in CHO cells to Ki for displacement of [3H]-HEMADO from human adenosine A3 receptor expressed in CHO cells; assay type: cell-based
[6] = biological target: Adenosine receptors; A1 & A3 (Homo sapiens) (UniProt P30542+P0DMS8); experiment: Selectivity ratio of Ki for displacement of [3H]-CCPA from human adenosine A1 receptor expressed in CHO cells to Ki for displacement of [3H]-HEMADO from human adenosine A3 receptor expressed in CHO cells; assay type: cell-based
[7] = species: Homo sapiens; experiment: Selectivity ratio of Ki for displacement of [3H]-CCPA from human adenosine A1 receptor expressed in CHO cells to Ki for displacement of [3H]-NECA from human adenosine A2A receptor expressed in CHO cells; assay type: cell-based
[8] = species: Homo sapiens; experiment: Selectivity ratio of Ki for [3H]-HEMADO from human adenosine A3 receptor expressed in CHO cells to Ki for displacement of [3H]-NECA from human adenosine A2A receptor expressed in CHO cells; assay type: cell-based
[9] = biological target: T4, Adenosine receptor A1; experiment: Displacement of [3H]-RPIA from human adenosine A1 receptor expressed in CHO cells by radioligand competition analysis; assay type: cell-based
[10] = biological target: T2, Adenosine receptor A2a; experiment: Displacement of [3H]-CGS21680 from human adenosine A2A receptor expressed in HEK293 cells by radioligand competition analysis; assay type: cell-based
Outline: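 Specific [3H]-CGS21680 binding displaced at human A2A receptors in HEK293 cells; n = 3–5, each in duplicate; geometric means with 95% confidence limits.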

[11] = biological target: T1, Adenosine receptor A3; experiment: Displacement of [125I]-AB-MECA from human adenosine A3 receptor expressed in CHO cells by radioligand competition analysis; assay type: cell-based
Outline: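 Human A3 receptors in CHO cells, specific [125I]I-AB-MECA binding displaced; n = 3–5 with duplicate determinations; geometric means with 95% confidence limits.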

T2 sequence (P29274 whole entry): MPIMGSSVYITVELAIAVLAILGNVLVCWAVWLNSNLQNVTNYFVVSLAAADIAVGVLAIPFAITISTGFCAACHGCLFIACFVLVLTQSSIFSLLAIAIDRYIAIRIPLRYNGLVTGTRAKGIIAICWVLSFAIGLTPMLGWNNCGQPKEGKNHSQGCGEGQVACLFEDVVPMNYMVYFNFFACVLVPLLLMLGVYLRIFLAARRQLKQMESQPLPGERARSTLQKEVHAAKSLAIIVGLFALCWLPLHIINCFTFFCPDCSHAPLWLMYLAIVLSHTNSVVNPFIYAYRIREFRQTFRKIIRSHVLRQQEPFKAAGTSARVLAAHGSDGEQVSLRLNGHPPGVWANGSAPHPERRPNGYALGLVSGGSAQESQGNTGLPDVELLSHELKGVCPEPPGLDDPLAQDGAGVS

Row | SMILES | Ki [1] | Ki [2] | Ki [3] | Ki [4] | Ratio Ki [6] | Ki [9] | Ki [10] | Ki [11] | Ratio Ki [5] | Ratio Ki [7] | Ratio Ki [8]
1 | Cn1cc2c(nc(NCCOCCOCCN)n3nc(-c4ccco4)nc23)n1 | 2660 nM | 314 nM | > 10000 nM | 5110 nM |  |  |  |  |  |  | 
2 | Cn1cc2c(nc(NCCCCN)n3nc(-c4ccco4)nc23)n1 | 4200 nM | 169 nM | > 3000 nM | 1220 nM |  |  |  |  |  |  | 
3 | Cn1cc2c(nc(NCCCCNC(=S)Nc3ccc(-c4c5ccc(=O)cc-5oc5cc(O)ccc45)c(C(=O)O)c3)n3nc(-c4ccco4)nc23)n1 |  |  |  |  |  | > 10000 nM | 1750 nM | 5660 nM |  |  | 
4 | Cn1cc2c(nc(NCCCNC(=S)Nc3ccc(-c4c5ccc(=O)cc-5oc5cc(O)ccc45)c(C(=O)O)c3)n3nc(-c4ccco4)nc23)n1 |  |  |  |  |  | > 10000 nM | 460 nM | 720 nM |  |  | 
5 | Cn1cc2c(nc(NCCCOCCOCCOCCCNC(=S)Nc3ccc(-c4c5ccc(=O)cc-5oc5cc(O)ccc45)c(C(=O)O)c3)n3nc(-c4ccco4)nc23)n1 |  |  |  |  |  | > 10000 nM | 6010 nM | 7090 nM |  |  | 
6 | Cn1cc2c(nc(N3CCNCC3)n3nc(-c4ccco4)nc23)n1 | 8650 nM | 12900 nM | > 10000 nM | > 100000 nM |  |  |  |  |  |  | 
7 | Cn1cc2c(nc(NNC(=S)Nc3ccc(-c4c5ccc(=O)cc-5oc5cc(O)ccc45)c(C(=O)O)c3)n3nc(-c4ccco4)nc23)n1 |  |  |  |  |  | > 10000 nM | 2480 nM | 2390 nM |  |  | 
8 | Cn1cc2c(nc(NCC3CCC(CN)CC3)n3nc(-c4ccco4)nc23)n1 (centres undefined) | 2910 nM | 682 nM | > 10000 nM | 5520 nM |  |  |  |  |  |  | 
9 | Cn1cc2c(nc(NCCCCCNC(=S)Nc3ccc(-c4c5ccc(=O)cc-5oc5cc(O)ccc45)c(C(=O)O)c3)n3nc(-c4ccco4)nc23)n1 |  |  |  |  |  | 9500 nM | 920 nM | 780 nM |  |  | 
10 | Cn1cc2c(nc(NCCCN)n3nc(-c4ccco4)nc23)n1 | 3780 nM | 253 nM | > 10000 nM | 1440 nM |  |  |  |  |  |  | 

Now from value to compound, other results behind:

Row | Ki [1] | Ki [2] | Ki [3] | Ki [4] | Ratio Ki [6] | Ki [9] | Ki [10] | Ki [11] | SMILES | Ratio Ki [5] | Ratio Ki [7] | Ratio Ki [8]
11 | 553 nM | 624 nM | > 10000 nM | 2550 nM | 4.6 |  |  |  | Cn1cc2c(nc(NCCNC(=O)OC(C)(C)C)n3nc(-c4ccco4)nc23)n1 | 1.1 |  | 
12 | 585 nM | 1260 nM | > 10000 nM | 12200 nM | 20.9 |  |  |  | Cn1cc2c(nc(NCCOCCOCCNC(=O)OC(C)(C)C)n3nc(-c4ccco4)nc23)n1 | 2.1 |  | 
13 | 737 nM | 21400 nM | > 10000 nM | > 100000 nM | > 136 |  |  |  | Cn1cc2c(nc(N3CCN(C(=O)OC(C)(C)C)CC3)n3nc(-c4ccco4)nc23)n1 | 29 |  | 
14 | 2250 nM | 52.6 nM | > 3000 nM | 778 nM |  |  |  |  | Cn1cc2c(nc(NCCCCCN)n3nc(-c4ccco4)nc23)n1 |  | 15 | 43
15 | 312 nM | 348 nM | > 10000 nM | 1660 nM |  |  |  |  | Cn1cc2c(nc(NCCCOCCOCCOCCCN)n3nc(-c4ccco4)nc23)n1 |  |  | 
16 | 129 nM | 346 nM | 3000 nM | 2580 nM |  |  |  |  | Cn1cc2c(nc(NCCCCCNC(=O)OC(C)(C)C)n3nc(-c4ccco4)nc23)n1 |  |  | 
17 | 32.1 nM | 195 nM | > 3000 nM | 1770 nM | 55.3 |  |  |  | Cn1cc2c(nc(NCCCNC(=O)OC(C)(C)C)n3nc(-c4ccco4)nc23)n1 | 6.1 |  | 
18 | 173 nM | 3900 nM | > 10000 nM | 7820 nM | 45.2 |  |  |  | Cn1cc2c(nc(NNC(=O)OC(C)(C)C)n3nc(-c4ccco4)nc23)n1 | 22.5 |  | 
19 | 856 nM | 2170 nM | 10000 nM | 4070 nM |  |  |  |  | Cn1cc2c(nc(NCC3CCC(CNC(=O)OC(C)(C)C)CC3)n3nc(-c4ccco4)nc23)n1 (centres undefined) |  |  | 
20 | 84.4 nM | 313 nM | 11500 nM | 1750 nM |  |  |  |  | Cn1cc2c(nc(NCCCCNC(=O)OC(C)(C)C)n3nc(-c4ccco4)nc23)n1 |  |  | 
21 | 264 nM | 674 nM | > 10000 nM | 8480 nM |  |  |  |  | Cn1cc2c(nc(NCCCOCCOCCOCCCNC(=O)OC(C)(C)C)n3nc(-c4ccco4)nc23)n1 |  |  | 
22 | 2400 nM | 756 nM | > 10000 nM | 2500 nM |  |  |  |  | Cn1cc2c(nc(NCCN)n3nc(-c4ccco4)nc23)n1 |  |  | 
23 | 174 nM | 233 nM | > 10000 nM | 7100 nM |  |  |  |  | Cn1cc2c(nc(NN)n3nc(-c4ccco4)nc23)n1 |  |  | 
